Only some compounds are listed: those with a hit (about 2.9% of all), similar ones and a draw of the others.
NALP3 yeast inh – blocks the NALP3 inflammasome reconstituted in yeast | Yeast reconstituted NLRP3/ASC/caspase-1, beta-gal luminescence, 24 h | inhibition, % at 10 µM | 0.39% of 330,000 active | AID 2825;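 active = inhibition of 50% or more; inactive = inhibition below 50%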
IMP-1 inh – inhibitors of Pseudomonas aeruginosa IMP-1 metallo-beta-lactamase | purified IMP-1, nitrocefin hydrolysis, epi-absorbance fluorescence | inhibition, % at 5.6 µM | 0.45% of 290,000 active | AID 1556;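 active = inhibition above the mean plus 3 SD of all compounds in the same screening run, cut at about 4.5% in these data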
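System: purified IMP-1; amount: IMP-1 0.2 nM before substrate addition; compound: single dose, 5.6 µM; times: 25 °C, 15 min preincubation, 25 min reaction; signal: Epi-absorbance via hydrolysed-nitrocefin quenching of white-plate fluorescence, 480/530 nm, EDTA stop; benchmarks: DMSO with and without IMP-1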
NALP1 inh – NALP1 inhibition. S. cerevisiae NALP1/ASC/caspase-1 growth, X-gal OD620, 72 h. inhibition, % at 10 µM. 0.61% of 280,000 active; in the data active = inhibition mostly above about 24%, no sharp cut-off; inactive = mostly below about 32%
SUMO Mot1 rescue – inhibitors of SUMOylation pathway: yeast Mot1-301 growth rescue. S. cerevisiae Mot1-301 growth rescue, ATP luminescence, 38.5C; percent above DMSO median, 100 means doubled. growth rescue, % at 18.8 µM. 1% of 320,000 active. AID 2716;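 active = every valid replicate shows activation above 250% relative to neutral control wells; inactive = the rest, any valid replicate at or below 250%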
VIM-2 inh – inhibitors of Pseudomonas aeruginosa VIM-2 metallo-beta-lactamase | 0.89% of 290,000 active | inhibition, % at 5.6 µM | purified VIM-2, nitrocefin hydrolysis, epi-absorbance fluorescence;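 active = inhibition above the mean of all tested compounds plus 3 SD, cutoff set per screening run, cut at about 7.5% in these data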;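 also: red hydrolysis product quenches plate fluorescence so inhibitors raise well fluorescence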
PolyA inh – blocks polyadenylation in yeast reporter cells. activity score, % at 12 µM. AID 1875. S. cerevisiae SKY197-pL101 polyadenylation reporter, beta-gal luminescence; efflux-impaired pdr1/pdr3 knockout yeast; score 100 = 6 SD above DMSO. 0.02% of 300,000 active;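 active = lowest replicate activity score at least 50, where 100 means six control SD above control mean; inconclusive = lowest score under 50 but half or more replicates reach 50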;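 also: yeast exposed to compound for 9 h at 30 °C; higher score means more reporter readthrough which indicates perturbed polyadenylation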
Each line names hits and unclear results; the compound was inactive in the other large screens.

Cc1cc(C(=O)Nc2ccccc2C(=O)O)c(C)o1	none
O=C(c1cc2ccccc2o1)N1CCN=C1SCc1cccc(F)c1	none
CCOC(=O)c1cccc(NC(=O)c2ccccc2C)c1	none
CCCCn1c(N)c(N(CC(C)C)C(=O)c2oc3ccc(OCC)cc3c2C)c(=O)[nH]c1=O	NALP1 inh 36
CCCCOc1cccc(C(=O)Nc2ccc(N3CCN(CC)CC3)cc2)c1	none
CCCCCCC(=O)Nc1nc(C)c(-c2csc(Nc3cc(Cl)ccc3C)n2)s1	IMP-1 inh 19
NC(N)=N/N=C/c1ccc(OCc2ccccc2Cl)cc1	NALP1 inh 28.1
CCOC(=O)C1Nc2ccc(C(=O)O)cc2C2C=CCC12 (stereo not drawn)	IMP-1 inh 35
COc1ccc(Cn2c(C)nc3ccc([N+](=O)[O-])cc3c2=O)cc1	none
CN1C/C(=C\c2ccc(N3CCOCC3)cc2)C(=O)/C(=C/c2ccc(N3CCOCC3)cc2)C1	none
CCC(C)NS(=O)(=O)c1cc2c3c(c1)CCC(=O)N3CCC2 (stereo not drawn)	none
CCn1c(C)c(C(C)=O)c(N2CCN(c3ccccc3)CC2)nc1=S	IMP-1 inh 6.6
Cc1ccc(NC(=O)NC(=O)CN2CCCC2c2ccc3c(c2)OCCO3)cc1C (stereo not drawn)	none (no result: IMP-1 inh, NALP1 inh, VIM-2 inh, PolyA inh)
CCCCc1ccc(NC(=S)NCCN2CCOCC2)cc1	SUMO Mot1 rescue 731
CC1Cc2ccccc2N1C(=O)c1ccc(F)c(S(=O)(=O)N2CCOCC2)c1 (stereo not drawn)	none (no result: IMP-1 inh, NALP1 inh, VIM-2 inh, PolyA inh)
CCOc1ccc(-c2noc(CCC(=O)NCC3CCCO3)n2)cc1OC (stereo not drawn)	none
CCC(=O)NC(c1ccccc1)c1nc2ccccc2[nH]1 (stereo not drawn)	NALP1 inh 25.0
Clc1ccc(C2CSc3c4ncnc-4ncn32)cc1 (stereo not drawn)	NALP1 inh 40
COC(=O)CCN1CCC(c2cc(-c3cccc(C(F)(F)F)c3)n[nH]2)CC1	SUMO Mot1 rescue 320
CCN1CCN(c2ccc(NC(=O)c3ccc4c(c3)OCO4)cc2)CC1	VIM-2 inh 9.3
Cc1[nH]nc(N)c1-c1ccc(Cl)cc1	SUMO Mot1 rescue 287.1
Cc1cc(C)n(CC(=O)n2c3c(c4ccccc42)CCCC3)n1	VIM-2 inh 10
CCOC(=O)c1[nH]c2ccccc2c1NC(=O)c1ccc2c(c1)OCO2	NALP1 inh 40.4
CC1CC(C)CN(CCCNC(=O)c2ccc3c(c2)ncn3C2CCCC2)C1 (stereo not drawn)	none
CC(C)NC(=O)CSc1ccccc1C(=O)N1CCN(S(=O)(=O)Cc2ccccc2)CC1	none (no result: IMP-1 inh, NALP1 inh, SUMO Mot1 rescue, VIM-2 inh, PolyA inh)
CCOc1ccc(CCNC(=O)C2CCN(c3nnc(-n4cccc4)s3)CC2)cc1	NALP1 inh 42, PolyA inh inconclusive
COc1cccc(C2/C(=C(\O)c3ccc4c(c3)OCCO4)C(=O)C(=O)N2CCN(C)C)c1 (stereo not drawn)	SUMO Mot1 rescue 352.5 (no result: PolyA inh)
COCCNc1nc2c(c(=O)n(Cc3ccccc3F)c(=O)n2C)n1C	none
Cc1cccc(N(CC(=O)NC2CCCCC2)C(=O)CCC(=O)Nc2nccs2)c1	none
COc1ccc(-n2c(-c3cccc(C)c3[N+](=O)[O-])n[nH]c2=S)cc1	VIM-2 inh 38
CCOc1ccc(/C=C2\C(=O)c3ccccc3OC2c2ccccc2)cc1 (stereo not drawn)	NALP1 inh 28
CCCOc1ccc(-c2nc(=S)[nH][nH]2)cc1	IMP-1 inh 35
O=C(Nn1c(COc2ccccc2)nc2ccccc2c1=O)C(Cl)(Cl)Cl	none
O=C(COC(=O)/C=C/c1ccccc1[N+](=O)[O-])Nc1ccc2[nH]c(=O)[nH]c2c1	none (no result: IMP-1 inh, NALP1 inh, VIM-2 inh, PolyA inh)
CC(=O)NCc1ccc(C(=O)CSc2nnc(C3CC3)n2C2CC2)cc1	none (no result: IMP-1 inh, NALP1 inh, VIM-2 inh, PolyA inh)
COCCN(Cc1nc2ccccc2c(=O)[nH]1)C(=O)COc1ccccc1-c1ccccc1	none (no result: IMP-1 inh, NALP1 inh, SUMO Mot1 rescue, VIM-2 inh, PolyA inh)
CCn1c(=O)c(CCC(=O)NCCN2CCOCC2)c(C)c2c(C)nn(-c3ccccc3)c21	VIM-2 inh 9.6
COC(=O)c1c(NC(=O)Cc2ccc(OC)c(S(=O)(=O)N3CCOCC3)c2)sc(C)c1C	none (no result: IMP-1 inh, NALP1 inh, VIM-2 inh)
CC1=NN(C(=O)c2ccc(C)o2)C(O)(c2ccccc2)C1 (stereo not drawn)	IMP-1 inh 46 (no result: NALP3 yeast inh, PolyA inh)
Cc1cccc(NC(=O)c2ccc(S(=O)(=O)N3CC(C)OC(C)C3)cc2)n1 (stereo not drawn)	PolyA inh inconclusive (no result: IMP-1 inh, NALP1 inh, VIM-2 inh)
CC(C)n1cc(C(N)=S)c(=O)n(Cc2ccccc2)c1=O	IMP-1 inh 6.3
O=C(N/N=C/c1coc2ccccc2c1=O)c1cc(O)cc(O)c1	none (no result: SUMO Mot1 rescue, PolyA inh)
Cc1ccc(S(=O)(=O)NC(CC(C)C)C(=O)N2CCCC2)cc1 (stereo not drawn)	none
Oc1ccccc1OCCOc1ccccc1OCCOc1ccccc1O	none (no result: NALP1 inh)
COc1ccccc1/C=N/NC(=O)c1nnn(-c2nonc2N)c1-c1cccs1	NALP1 inh 37
CC(C)C(CCNCc1ccccn1)c1ccc(Cl)cc1 (stereo not drawn)	PolyA inh inconclusive
COCC(=O)N1CCC(Oc2ccc(C(=O)NCc3cc(C)n(C)n3)cc2)CC1	none
O=C(CN1CCCCC1)n1c2ccccc2c2ccccc21	none
CNC[C@H]1Oc2c(NS(=O)(=O)c3ccccc3)cccc2C(=O)N([C@H](C)CO)C[C@@H]1C	none (no result: IMP-1 inh, NALP1 inh, VIM-2 inh, PolyA inh)
O=C(CCN1C(=O)/C(=C\c2ccco2)SC1=S)Nc1ccc(C(=O)O)c(O)c1	IMP-1 inh 8.0
COc1ccc(O)c(/C=N/c2nc3ccccc3n2C)c1	NALP1 inh 33.1
Cc1ccc(-c2nc(CN(C)C(C3CC3)C3CC3)c(C)o2)cc1	SUMO Mot1 rescue 316
COc1ccc(S(=O)(=O)Nc2c(NC3CCCCC3)c3ccccc3oc2=O)cc1	none
O=C(Nc1ncc(C(F)(F)F)cc1Cl)C1COc2ccccc2O1 (stereo not drawn)	NALP1 inh 40
CCOc1ccc(Br)cc1CN(CC)CC	none
Nc1nc(SCC(=O)c2c(N)n(C3CC3)c(=O)[nH]c2=O)n[nH]1	none (no result: IMP-1 inh, NALP1 inh, SUMO Mot1 rescue, VIM-2 inh, PolyA inh)
COc1cc(C(=O)NNC(=O)c2cc(S(=O)(=O)N(C)C)ccc2N2CCCC2)cc(OC)c1OC	none (no result: IMP-1 inh, NALP1 inh, VIM-2 inh, PolyA inh)
COc1ccc2c3c(cccc13)C(=O)N(O)C2=O	VIM-2 inh 9.0 (no result: NALP3 yeast inh)
Cc1cc(SCC(=O)Nc2c(C)n(C)n(-c3ccccc3)c2=O)n2c(nc3ccccc32)c1C#N	VIM-2 inh 22 (no result: NALP3 yeast inh, NALP1 inh, SUMO Mot1 rescue, PolyA inh)
COC(=O)[C@@H](CC(C)C)NS(=O)(=O)N(Cc1ccccc1)[C@@H](CC(C)C)C(=O)OC	none (no result: IMP-1 inh, NALP1 inh, VIM-2 inh, PolyA inh)
COc1ccc(/C=C/C(=O)O)cc1S(=O)(=O)NCc1cccnc1	none
CCc1ccccc1NC(=O)CCS(=O)(=O)c1ccc(OC)cc1	IMP-1 inh 37
O=C1OCC(c2ccccc2)=C1c1ccc(S(=O)(=O)N2CCOCC2)s1	IMP-1 inh 44
COc1cccc(N2C(=O)Nc3ccc(Br)cc3C2(O)C(=O)NCCN(C)C)c1 (stereo not drawn)	none
CC(=O)Nc1ccc(NC(=O)CCN2C(=O)c3ccccc3C2=O)cc1	NALP1 inh 44.0
O=C(Nc1ccc(Nc2ccncc2)cc1)c1ccc(Nc2ccnc3ccc([N+](=O)[O-])cc23)cc1	IMP-1 inh 21, VIM-2 inh 36 (no result: NALP3 yeast inh, SUMO Mot1 rescue)
O=C(N/N=C/c1coc2ccc(Cl)cc2c1=O)c1ccc(O)cc1	none
CNC(=O)CCCCC(=O)N/N=C/c1ccc(Cl)cc1Cl	none (no result: NALP1 inh)
